Data as given in ChEMBL document CHEMBL1126550, “Nanomolar-affinity, non-peptide oxytocin receptor antagonists” (J Med Chem, 1993).

How the values were obtained:
Vasopressin V2 receptor = Vasopressin V2 receptor (Rattus norvegicus, UniProt Q00788); experiment: Inhibition of radioligand [3H]-AVP binding to the vasopressin V2 receptor in rat kidney tissue
Procedure, shortened: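 [3H]AVP (80–90 Ci/mmol) at 2 nM competed on crude membranes from male rat kidney medulla (V2 sites). Equilibrium 30 min at 30 °C in 100 mM Tris-HCl, 5 mM MgCl2, 0.1% BSA, 50 μM PMSF, 50 μg/mL bacitracin, pH 8.0. Nonspecific binding with 10 μM unlabeled AVP. Glass-fiber filtration. IC50 by linear regression of % inhibition vs log concentration, seven concentrations.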

Vasopressin V1 receptor = Vasopressin V1 receptor (Rattus norvegicus, UniProt P48974+P30560); experiment: Inhibition of radioligand [3H]AVP binding to the vasopressin V1 receptor in rat liver tissue
Procedure, shortened: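 Crude membranes from male rat liver (V1 sites) competed with 1 nM [3H]AVP (80–90 Ci/mmol). Equilibrium 30 min, 30 °C, buffer 100 mM Tris-HCl, 5 mM MgCl2, 0.1% BSA, 50 μM PMSF, 50 μg/mL bacitracin, pH 8.0. 10 μM unlabeled AVP for nonspecific binding. Filtration through glass-fiber filters. IC50 from linear regression over seven concentrations.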

Oxytocin receptor = target: T1, Oxytocin receptor (Rattus norvegicus, UniProt P70536); experiment: Inhibition of radioligand [3H]oxytocin binding at the oxytocin (OT) receptor in rat uterine tissue
T1 sequence (P70536 whole entry): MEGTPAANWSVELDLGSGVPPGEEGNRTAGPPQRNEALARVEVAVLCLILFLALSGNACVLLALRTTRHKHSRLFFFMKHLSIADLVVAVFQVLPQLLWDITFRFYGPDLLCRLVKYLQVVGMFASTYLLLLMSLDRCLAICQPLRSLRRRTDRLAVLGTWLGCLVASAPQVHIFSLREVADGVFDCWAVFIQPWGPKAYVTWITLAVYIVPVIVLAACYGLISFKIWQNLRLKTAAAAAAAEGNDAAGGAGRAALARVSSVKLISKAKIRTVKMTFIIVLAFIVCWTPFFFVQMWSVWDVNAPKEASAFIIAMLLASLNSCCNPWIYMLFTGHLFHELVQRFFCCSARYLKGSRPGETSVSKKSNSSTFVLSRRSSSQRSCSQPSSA
Procedure, shortened: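 Uteri taken from rats given diethylstilbestrol dipropionate (0.3 mg/kg ip, 18–24 h before), crude membranes. 1 nM [3H]OT (30–60 Ci/mmol), equilibrium 60 min at 22 °C in 50 mM Tris-HCl, 5 mM MgCl2, 0.1% BSA, pH 7.4. Nonspecific binding with 1 mM unlabeled OT. Filtered on glass fiber. Initial single-concentration screen, then IC50 from seven concentrations by linear regression.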

Chain of Vasopressin V2 receptor (Q00788 whole entry): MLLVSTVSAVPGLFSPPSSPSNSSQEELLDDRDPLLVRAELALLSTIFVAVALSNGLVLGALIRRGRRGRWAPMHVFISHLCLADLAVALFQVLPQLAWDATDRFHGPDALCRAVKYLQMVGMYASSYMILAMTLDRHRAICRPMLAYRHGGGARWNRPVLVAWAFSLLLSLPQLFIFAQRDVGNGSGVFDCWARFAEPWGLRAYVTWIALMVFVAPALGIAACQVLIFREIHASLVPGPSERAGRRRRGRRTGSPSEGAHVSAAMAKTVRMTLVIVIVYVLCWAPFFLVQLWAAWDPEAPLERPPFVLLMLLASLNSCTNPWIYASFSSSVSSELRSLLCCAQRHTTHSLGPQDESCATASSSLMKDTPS

Row | SMILES | IC50 (Vasopressin V2 receptor) | IC50 (Vasopressin V1 receptor) | IC50 (Oxytocin receptor)
1 | CC(C)[C@H](N)C(=O)NC[C@@]1(O)C[C@H]2CC[C@]1(CS(=O)(=O)N1CCC3(C=Cc4ccccc43)CC1)C2(C)C | 4900 nM | 290 nM | 43 nM
2 | CNC1CCN([C@H]2C[C@H]3CC[C@]2(CS(=O)(=O)N2CCC4(CCc5ccccc54)CC2)C3(C)C)C1=O (some centres not stated) | 12000 nM | 4700 nM | 210 nM
3 | CC1(C)[C@@H]2CC[C@@]1(CS(=O)(=O)N1CCC3(CCc4ccccc43)CC1)[C@@H](NC(=O)CCc1c[nH]cn1)C2 | 21000 nM | 5800 nM | 94 nM
4 | CC(C)CC1NC(=O)N([C@H]2C[C@H]3CC[C@]2(CS(=O)(=O)N2CCC4(CCc5ccccc54)CC2)C3(C)C)C1=O (some centres not stated) | 4200 nM | 1200 nM | 92 nM
5 | CC1(C)[C@@H]2CC[C@@]1(CS(=O)(=O)N1CCC3(CCc4ccccc43)CC1)[C@@H](N1C(=O)NC(CN)C1=O)C2 (some centres not stated) | 2100 nM | 490 nM | 35 nM
6 | CC1(C)[C@@H]2CC[C@@]1(CS(=O)(=O)N1CCC3(C=Cc4ccccc43)CC1)[C@@](O)(CCNC(=O)C1=CCC(=O)N=C1)C2 | 2600 nM | 1000 nM | 49 nM
7 | CCC(C(=O)N[C@H]1C[C@H]2CC[C@]1(CS(=O)(=O)N1CCC3(CCc4ccccc43)CC1)C2(C)C)c1c[nH]cn1 (some centres not stated) | 15000 nM | 4000 nM | 170 nM
8 | CN(C)CC(=O)NCC(=O)N[C@H]1C[C@H]2CC[C@]1(CS(=O)(=O)N1CCC3(CCc4ccccc43)CC1)C2(C)C | 3000 nM | > 300 nM | 61 nM
9 | CC1(C)[C@@H]2CC[C@@]1(CS(=O)(=O)N1CCC3(CCc4ccccc43)CC1)[C@@H](NC(=O)Cc1ccccn1)C2 | 6500 nM | 3900 nM | 95 nM
10 | CC1(C)[C@@H]2CC[C@@]1(CS(=O)(=O)N1CCC3(CCc4ccccc43)CC1)[C@@H](NC(=O)CCc1ccccc1)C2 | > 10000 nM | 10000 nM | 530 nM
11 | CC(=O)N[C@H]1C[C@H]2CC[C@]1(CS(=O)(=O)N1CCC3(CCc4ccccc43)CC1)C2(C)C | 26000 nM | 7600 nM | 390 nM
12 | CC1(C)[C@@H]2CC[C@@]1(CS(=O)(=O)N1CCC3(CCc4ccccc43)CC1)[C@@H](N1C(=O)CC(CC(=O)O)C1=O)C2 (some centres not stated) | 2500 nM | 1600 nM | 30 nM
13 | CC1(C)[C@@H]2CC[C@@]1(CS(=O)(=O)N1CCC3(CCc4ccccc43)CC1)[C@@H](N1C(=O)CNC1=O)C2 | 2100 nM | 1100 nM | 18 nM
14 | Cn1cnc(CC(=O)N[C@@H](CCC(N)=O)C(=O)N[C@H]2C[C@H]3CC[C@]2(CS(=O)(=O)N2CCC4(CCc5ccccc54)CC2)C3(C)C)c1 | 620 nM | 1900 nM | 1.7 nM
15 | CC1(C)[C@@H]2CC[C@@]1(CS(=O)(=O)N1CCC3(CCc4ccccc43)CC1)[C@@H](N1C(=O)CN(CC(=O)Nc3ncc[nH]3)C1=O)C2 | 740 nM | 500 nM | 5.9 nM
16 | CC1(C)[C@@H]2CC[C@@]1(CS(=O)(=O)N1CCC3(CCc4ccccc43)CC1)[C@@H](NC(=O)c1ccccc1)C2 | > 10000 nM | 10000 nM | 1000 nM
17 | CC1(C)[C@@H]2CC[C@@]1(CS(=O)(=O)N1CCC3(C=Cc4ccccc43)CC1)C(=O)C2 | > 10000 nM | > 10000 nM | 1800 nM
18 | CC1(C)[C@@H]2CC[C@@]1(CS(=O)(=O)N1CCC3(C=Cc4ccccc43)CC1)[C@@](O)(CCNC(=O)Cc1c[nH]cn1)C2 | > 3000 nM | > 300 nM | 90 nM
19 | COC(=O)CNC(=O)N[C@H]1C[C@H]2CC[C@]1(CS(=O)(=O)N1CCC3(CCc4ccccc43)CC1)C2(C)C | > 3000 nM | > 3000 nM | 160 nM
